The full list was thinned out, with hits kept by preference.
Lmaj promast = reduces viability of Leishmania major promastigotes. resazurin fluorescence viability. inhibition, % at 10 µM. 200,000 compounds, 9% hits. AID 1063; in the data active means inhibition above about 50%;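 further: promastigotes grown with compound for 44 hours at 28 °C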
S1P4 antagonist = human S1P4 receptor antagonism; O95977; 220,000 compounds, 0.26% hits; S1P4-expressing cells, antagonist mode, reporter read-out; inhibition, % at 4.98 µM; in the data active means inhibition above about 29%
S1P4 agonist = human S1P4 receptor agonism | O95977 | 220,000 compounds, 0.35% hits | activation, % at 4.98 µM | S1P4-expressing cell line, agonist reporter assay; in the data active means activation above about 11%
MDM2 E3 inh = blocks human Mdm2 ubiquitin ligase activity; signal enhancement, % at 5 µM; cell-based MDM2 ubiquitination luciferase reporter, 2 h; 0 = plate control, 100 = twice control, blank-subtracted; Q00987; 210,000 compounds, 0.11% hits;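 active means signal enhancement of 30% or more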;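 further: luminescence tracks abundance of the self-degrading MDM2-luciferase fusion protein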
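Assay system: mammalian cells stably expressing self-ubiquitinating, self-degrading MDM2 E3–luciferase fusion. Quantity: 2000 cells in each well. Medium: DMEM culture medium. Compound dosing: single-point 5 µM. Timing: cell settling 4 h, compound treatment 2 h, both 37 °C. Technique: luciferase luminescence. Read-out basis: percent signal gain over controls, blank-subtracted. Benchmarks: plate controls and plate blanks.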
S1P3 antag = S1P3 (human) receptor antagonism | Q99500 | CHO S1P3 NFAT-BLA reporter, FRET fluorescence, antagonist mode | inhibition, % at 4.98 µM | 170,000 compounds, 0.27% hits;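 active means inhibition above the plate cutoff, the mean inhibition of test wells on that plate plus 3 SD, cut at about 28% in these data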;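 further: cells challenged with S1P at its EC80 of 0.8 µM; blue over green emission ratio from cleaved BLA substrate after 4 h stimulation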
Target sequence (Q99500 whole entry, looked up): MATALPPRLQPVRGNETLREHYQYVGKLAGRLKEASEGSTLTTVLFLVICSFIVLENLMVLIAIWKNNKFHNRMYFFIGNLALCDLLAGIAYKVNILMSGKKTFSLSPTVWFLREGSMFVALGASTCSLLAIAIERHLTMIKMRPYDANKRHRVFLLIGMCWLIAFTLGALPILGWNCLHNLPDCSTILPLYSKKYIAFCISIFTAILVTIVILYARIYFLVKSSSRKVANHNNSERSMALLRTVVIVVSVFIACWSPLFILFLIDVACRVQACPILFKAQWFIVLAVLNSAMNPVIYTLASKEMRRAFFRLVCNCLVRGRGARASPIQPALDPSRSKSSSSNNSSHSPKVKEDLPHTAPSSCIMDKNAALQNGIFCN
Of the large screens only hits and unclear results are named; the others gave an inactive call.

O=C(c1ccco1)N1CCN(C(c2ccc(Cl)cc2)c2nnnn2Cc2ccccc2)CC1 (stereo unspecified)	Lmaj promast 85 (no result: S1P3 antag)
CC1=C(C)[N+](=O)C2CCCCC2N1[O-] (stereo unspecified)	none
CCn1nnnc1-c1ccc(OC)c(S(=O)(=O)NCCc2ccccc2)c1	none
CSc1cccc(NC(=O)CSc2ccc(Cl)cc2)c1	Lmaj promast 54 (no result: S1P3 antag)
Cc1nc(N2CCC(C)CC2)c2c(C)c(C(=O)Nc3ccccc3C(F)(F)F)sc2n1	Lmaj promast 51
Cc1[nH]n(C)c(=O)c1C(=O)c1c(-c2ccccc2Cl)noc1C	none (no result: Lmaj promast)
Cc1c(C(=O)O/N=C(\N)c2ccccn2)cccc1[N+](=O)[O-]	none (no result: Lmaj promast)
S=c1[nH]nc(-c2ccccn2)n1/N=C/c1cccc2ccccc12	Lmaj promast 50
COc1cc(NC(=O)c2ccc3snnc3c2)cc(OC)c1	none (no result: Lmaj promast)
Cc1cccc(C)c1N1C(=O)c2cccc([N+](=O)[O-])c2C1=O	none
O=C(NC(=S)NC1C2CC3CC(C2)CC1C3)C12CC3CC(CC(C3)C1)C2 (stereo unspecified)	Lmaj promast 51.2
Cc1cccc(C)c1NC(=O)CSc1nnc(C)c(=O)[nH]1	Lmaj promast 66
COc1c(Cl)cc(Cl)cc1C(=O)Nc1ccc(NC(C)=O)cc1	Lmaj promast 60
COc1ccccc1C(=O)Nc1nnc(SCC(=O)Nc2ccc3c(c2)oc2ccccc23)s1	Lmaj promast 96.1
CCc1ccccc1N1CN(Cc2cccnc2)CNC1=S	none (no result: Lmaj promast)
Cc1ccc(Nc2nnc(SCC(=O)N(C)C3CCS(=O)(=O)C3)s2)cc1 (stereo unspecified)	Lmaj promast 56
CCOC(=O)c1sc(Nc2ccccc2)nc1C	none (no result: S1P3 antag)
CN(C)C(=O)N1CCCC(C(=O)NCc2ccc(F)cc2Cl)C1 (stereo unspecified)	none
O=C(Nc1cccn(Cc2c(F)cccc2Cl)c1=O)NC1CCCCC1	Lmaj promast 80
Cc1ccc(NC(=O)CN2C(=O)NC(C)(c3ccc(Cl)cc3)C2=O)cc1S(=O)(=O)N1CCOCC1 (stereo unspecified)	Lmaj promast 56
S=C(NCc1ccccc1)N1CCn2cccc2C1c1cccnc1 (stereo unspecified)	Lmaj promast 91
OCC1(Cc2cccc(C(F)(F)F)c2)CCN(Cc2cc(F)cc(F)c2)CC1	Lmaj promast 86
CCCC(=O)Nc1cccc(Oc2nc(C)cc(C)c2C#N)c1	Lmaj promast 52 (no result: S1P3 antag)
CCc1ccc(NC(=O)C(CC)Sc2nc3cc4c(cc3c(=O)n2Cc2ccco2)OCO4)cc1 (stereo unspecified)	none (no result: S1P3 antag)
CCS(=O)(=O)c1ccc2oc(SCC(=O)N3CCCCC3)nc2c1	none
Cc1ccc2[nH]c(O)c(N=NC(N)=S)c2c1	none (no result: Lmaj promast)
CCn1c(N)c(C(=O)NCc2cccnc2)sc1=S	S1P3 antag 54.2
CN(C)S(=O)(=O)c1cccc(NC(=O)CSc2nnnn2-c2ccccc2)c1	none (no result: Lmaj promast)
COc1ccc(/C=C2\Cc3ccccc3C2=O)cc1OC	none (no result: Lmaj promast)
CCOC(=O)c1sc2nc(CSc3ccccc3)nc(NCCN(C)C)c2c1C	Lmaj promast 93
CCC(c1nnnn1CC1CCCO1)N(CCCO)Cc1cc2cccc(C)c2[nH]c1=O (stereo unspecified)	none (no result: S1P3 antag)
Cc1cccc(NC(=O)CSc2nsc(SCC(=O)Nc3cccc(C)c3)c2C#N)c1	Lmaj promast 68.9
O=C(CN(c1ccccc1)S(=O)(=O)c1ccccc1[N+](=O)[O-])Nc1ccccc1C(=O)N1CCOCC1	none
CN(C)CCCOC(=O)COc1ccc(C(C)(C)C)cc1	none
S=C(NCCc1ccccc1)N1CCn2cccc2C1c1cccnc1 (stereo unspecified)	Lmaj promast 95
Cc1ccc2nc3c(c(Nc4ccc5c(c4)OCCO5)c2c1)CCC3	Lmaj promast 98
O=C(NCCCN1CCOCC1)c1cc(Cl)ccc1[N+](=O)[O-]	none
CCCCn1c(CNC(=O)C23CC4CC(CC(C4)C2)C3)nnc1SC(C)CC (stereo unspecified)	none
CC(C)CCSc1nc(N)c(C#N)cc1C#N	Lmaj promast 76
O=C(NC(=S)N(CCc1ccccc1)CCc1ccccc1)c1ccco1	Lmaj promast 94.7
CC(c1ccco1)N(C(=O)c1ccccc1NS(=O)(=O)c1cccc([N+](=O)[O-])c1)c1ccccn1 (stereo unspecified)	none
Nn1c(-c2ccc(O)cc2)nnc1-c1ccc(O)cc1	none (no result: Lmaj promast, MDM2 E3 inh)
O=[N+]([O-])c1ccc2c(c1Nc1ccccc1Cl)=NC1(CCCCC1)N=2	none (no result: Lmaj promast)
Cc1ncc([N+](=O)[O-])n1Cc1cccc2ccccc12	Lmaj promast 57.2
COc1ccc(-c2nsc(SCC(=O)NCc3ccc4c(c3)OCO4)n2)cc1	Lmaj promast 99
Cc1ccc(S(=O)(=O)N2CCN(c3ccc4nnc(-c5ccccc5)n4n3)CC2)cc1	Lmaj promast 75 (no result: S1P3 antag)
Cc1cccc2c(=O)c(C(=O)NCCCN3CCOCC3)c[nH]c12	none (no result: S1P3 antag)
Cc1nn(C)c(C)c1N1C(=O)c2cccc3c(N)ccc(c23)C1=O	none
O=C1C(NS(=O)(=O)c2ccc(Cl)cc2)=C(N2CCCCC2)C(=O)c2ccccc21	Lmaj promast 89
CCN1CCN(c2nc(N)c([N+](=O)[O-])c(Nc3ccc(C)cc3)n2)CC1	none
CCCn1c(SCC(=O)c2c[nH]c3ccccc23)nnc1-c1ccncc1	none
COc1ccc(/C=C/C(=O)NC(=S)NNC(=O)c2cnccn2)cc1	none (no result: Lmaj promast)
COc1ccc(-n2ncc3c(=O)n(Cc4c(F)cccc4Cl)cnc32)cc1	none
Clc1ccc(CN2CCC(c3nc4ccc(Cl)cc4[nH]3)CC2)cc1	Lmaj promast 99 (no result: S1P3 antag)
O=C(Cc1csc(Nc2nc(=S)[nH]c3ccccc23)n1)N1CCN(c2cccc(C(F)(F)F)c2)CC1	none
CCOc1ccc(CC(=O)NNC(=O)/C=C/C(=O)O)cc1	none (no result: Lmaj promast)
CC(C)CC(C(=O)NC(C)(C)C)N(Cc1cccs1)C(=O)c1snc(C(N)=O)c1N (stereo unspecified)	none
O=C(Nc1cc(Sc2ccccn2)cc([N+](=O)[O-])c1)c1ccc([N+](=O)[O-])cc1	none (no result: S1P3 antag)
CCCCCCCNC(=O)c1ccc(N2CCC3(CC2)OCCO3)c([N+](=O)[O-])c1	Lmaj promast 94
CCOc1ccccc1/C=N/NC(=O)c1cccc(Cl)c1	none
CCOC(=O)CNC(c1ccccc1)c1cc(Br)ccc1NC(=O)OCC (stereo unspecified)	Lmaj promast 54 (no result: S1P3 antag)
Cc1cccc(/C=N/NC(=O)CN2CCCCCCC2)c1	none
CN(C)c1ccc(/C=C2\CCC/C(=C\c3ccccc3)C2=O)cc1	none
O=C(c1ccccc1)C(CCC(CN1CCOCC1)C(=O)c1ccccc1)CN1CCOCC1 (stereo unspecified)	Lmaj promast 100 (no result: S1P3 antag)

Assay outcomes deposited in PubChem BioAssay by several laboratories.
